Assay results published in ChEMBL document CHEMBL1765035, “Radiosynthesis and in vivo evaluation of 1-[18F]fluoroelacridar as a positron emission tomography tracer for P-glycoprotein and breast cancer resistance protein” (Bioorg Med Chem, 2011).
pIC50: −log10 of the molar value.

Legend:
[1] = Inhibition of human Pgp overexpressed in […]-MDR1 cells assessed as inhibition of R123 efflux after 60 mins; type: cell-based, MDCK-II; conditions: 1 h
[2] = system: Plasma; assay: Drug concentration in Sprague-Dawley rat plasma assessed as radiometabolites at 74 +/- 23 MBq after 20 mins by SPE assay relative to total plasma concentration; type: ADME, cell-free
Summary of the method: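 Female Sprague-Dawley rats (n=3) under isoflurane, given i.v. [18F]-tracer (74±23 MBq, 17.2±3.9 nmol or 37±10 μg/kg unlabelled) without PET imaging. Arterial blood was drawn at 10, 20 and 30 min, with a terminal sample at 40 min. Plasma was obtained by centrifugation (3000×g, 5 min) and run through solid-phase extraction. The plasma, H2O and MeOH fractions were gamma-counted. Polar radiometabolites (fractions 1+2) are given as % of total plasma activity.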

[3] = system: Plasma; assay: Drug concentration in Sprague-Dawley rat plasma assessed as radiometabolites at 74 +/- 23 MBq after 30 mins by SPE assay relative to total plasma concentration; type: ADME, cell-free; conditions: 0.5 h
Summary of the method: (§1)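 Female Sprague Dawley rats (n=3, isoflurane, no PET) given [18F] tracer i.v. (74±23 MBq). Blood drawn at 10, 20, 30 min and terminally at 40 min. Plasma centrifuged and run through SPE. Polar radiometabolites are counted as fractions 1+2 by gamma counter, as % of total plasma activity. At 40 min the MeOH fraction also went to reversed-phase HPLC.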

[4] = Ratio of drug level in brain to blood in Mdr1a/b(-/-)/Bcrp1(-/-) mouse; type: ADME, tissue-based
Summary of the method: (§2)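 Female FVB wild-type and Mdr1a/b(−/−)Bcrp1(−/−) mice (n=3 each), isoflurane-anaesthetised. [18F] tracer given via tail vein (6±1 MBq), 60 min dynamic microPET. Brain SUV at 50-60 min divided by whole-blood SUV; blood taken retro-orbitally at scan end and gamma-counted. Groups compared by 2-tailed t-test.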

[5] = Drug uptake in Sprague-Dawley rat humerus after 140 mins in presence of 5 mg/kg elacridar; type: ADME, organism-based; design: dose 5 mg/kg; conditions: in vivo
Summary of the method: (§3)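 Isoflurane-anaesthetised female Sprague Dawley rats (n=3, warmed about 38°C), femoral catheters. [18F] tracer given i.v. (33±3 MBq), followed by a dynamic 150 min microPET scan. […] Whole brain or humerus outlined on summation images; time-activity curves given as SUV (mean±SD).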

[6] = system: Brain; assay: Drug uptake in Sprague-Dawley rat brain at 33 +/- 3 MBq, iv administered 60 mins before 5 mg/kg, iv elacridar injection measured after 25 mins; type: ADME, organism-based; design: dose 5 mg/kg, route intravenous; conditions: in vivo; summary of the method: as §3
[7] = system: Plasma; assay: Drug concentration in Sprague-Dawley rat plasma assessed as radiometabolites at 74 +/- 23 MBq after 40 mins by SPE assay relative to total plasma concentration; type: ADME, cell-free; summary of the method: as §1
[8] = system: Brain; assay: Drug uptake in Sprague-Dawley rat brain after 40 mins by reversed-phase HPLC; type: ADME, tissue-based; conditions: in vivo
Summary of the method: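 Same rat group (n=3) injected i.v. with [18F] tracer and sacrificed at 40 min. Brain washed with ice-cold H2O, homogenized in 0.9% NaCl and extracted with CH3CN. Supernatant diluted 1:1 with 0.1% TFA and analysed by reversed-phase HPLC with UV 257 nm and radioactivity detection. Value is unchanged tracer as % of total brain radioactivity.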

[9] = system: Plasma; assay: Drug concentration in Sprague-Dawley rat plasma assessed as radiometabolites at 74 +/- 23 MBq after 10 mins by SPE assay relative to total plasma concentration; type: ADME, cell-free; summary of the method: as §1
[10] = Drug uptake in Sprague-Dawley rat humerus after 1.8 mins in presence of 5 mg/kg elacridar; type: ADME, organism-based; design: dose 5 mg/kg; conditions: in vivo, 0.03 h; summary of the method: as §3
[11] = system: Brain; assay: Drug uptake in Sprague-Dawley rat brain at 33 +/- 3 MBq, iv administered 60 mins before 5 mg/kg, iv elacridar injection measured after 0.9 to 1.3 mins; type: ADME, organism-based; design: dose 5 mg/kg, route intravenous; conditions: in vivo; summary of the method: as §3
[12] = system: Brain; assay: Drug uptake in Sprague-Dawley rat brain at 33 +/- 3 MBq, iv administered 60 mins before 5 mg/kg, iv elacridar injection measured after 140 mins; type: ADME, organism-based; design: dose 5 mg/kg, route intravenous; conditions: in vivo; summary of the method: as §3
[13] = Ratio of drug level in brain to blood in wild-type mouse; type: ADME, tissue-based; summary of the method: as §2
[14] = system: MDCK-II; conditions: Homo sapiens, 3.7 uM

COc1cc2c(cc1OC)CN(CCc1ccc(NC(=O)c3ccc(F)c4c(=O)c5cccc(OC)c5[nH]c34)cc1)CC2
pIC50 [1]: 5.77

COc1cc2c(cc1OC)CN(CCc1ccc(NC(=O)c3cc(F)cc4c(=O)c5cccc(OC)c5[nH]c34)cc1)CC2
pIC50 [1]: 6.22

COc1cc2c(cc1OC)CN(CCc1ccc(NC(=O)c3ccc(Cl)c4c(=O)c5cccc(OC)c5[nH]c34)cc1)CC2
pIC50 [1]: 5.42

COc1cc2c(cc1OC)CN(CCc1ccc(NC(=O)c3cc(Cl)cc4c(=O)c5cccc(OC)c5[nH]c34)cc1)CC2
pIC50 [1]: 5.85

COc1cc2c(cc1OC)CN(CCc1ccc(NC(=O)c3ccc([N+](=O)[O-])c4c(=O)c5cccc(OC)c5[nH]c34)cc1)CC2
pIC50 [1]: 5.80

COc1cc2c(cc1OC)CN(CCc1ccc(NC(=O)c3ccc([18F])c4c(=O)c5cccc(OC)c5[nH]c34)cc1)CC2
Cp [2]: 6%
Cp [3]: 12%
Kp [4]: 11.6
SUV [5]: 4.59
SUV [6]: 0.14
Cp [7]: 13%
Drug uptake [8]: 93%
Cp [9]: 6%
SUV [10]: 1.42
SUV [11]: 0.46
SUV [12]: 1.14
Kp [13]: 1.5

COc1cc2c(cc1OC)CN(CCc1ccc(NC(=O)c3cccc4c(=O)c5cccc(OC)c5[nH]c34)cc1)CC2
inhibition [14]: 100%
